# HNF4A DNA FP: change in binding of human HNF4A to DNA, primary screen, biochemical, fluorescence polarization, FITC-DNA; Hepatocyte nuclear factor 4-alpha (Homo sapiens), P41235; 1 h; activity change, % at 10 µM; 0.3% of 360,000 active; AID 1224865, 2016; in the data active means activity change above about 30%, passing the limit was not always enough
# CSN deneddyl inh: inhibitors of CSN-mediated cullin deneddylation, primary screen, biochemical, fluorescence polarization, uHTS; COP9 signalosome complex subunit 5 (Homo sapiens), Q92905; Purified CSN, SCF-Nedd8-OG deneddylation; inhibition, % at 12.5 µM; 0.38% of 360,000 active; AID 651999, 2013;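 active means pattern-corrected inhibition above about 35%, with an unprinted fluorescence ratio check between 0.5 and 1.5, limit read from the data, passing the limit was not always enough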
# Target sequence (Q92905 whole entry, looked up, one chain of several): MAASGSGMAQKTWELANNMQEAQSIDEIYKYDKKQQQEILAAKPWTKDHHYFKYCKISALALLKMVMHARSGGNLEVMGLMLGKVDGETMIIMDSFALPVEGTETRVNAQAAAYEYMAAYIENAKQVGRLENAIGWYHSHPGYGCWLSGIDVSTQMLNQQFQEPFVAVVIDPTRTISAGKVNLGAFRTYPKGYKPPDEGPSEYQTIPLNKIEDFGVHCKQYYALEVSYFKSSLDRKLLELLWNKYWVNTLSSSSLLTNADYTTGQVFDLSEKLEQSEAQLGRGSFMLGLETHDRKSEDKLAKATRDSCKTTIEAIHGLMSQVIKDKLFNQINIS
#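 Detection – fluorescence polarization · System – HEK293T-derived human Csn5 enzyme · Controls – substrate-only high control, full reaction low control · Timing – 90 min, room temperature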
# Rev-erbA mod: modulators of Rev-erb alpha DNA binding, primary screen, biochemical, FITC-DNA, fluorescence polarization, uHTS; 0.79% of 370,000 active; activity, % at 10 µM; AID 1259318, 2017; Rev-erbα–FITC-DNA binding, 90 min;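 active means activity above about 14%, limit read from the data; passing the limit was not always enough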
# aDG glyco up: activators of alpha-DG glycosylation, primary screen, uHTS, Pro5-aDG cells, AlphaScreen. AID 624168, 2012. activation, % at 10 µM. alpha-DG glycosylation AlphaScreen (IIH6); 0% Pro5, 100% B10-LARGE cell signal. 0.22% of 360,000 active;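 active means activation of at least 8% versus controls, or a plate z-score of at least 8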;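 further: Pro5 are CHO cells carrying HIG-tagged alpha-DG that lacks glycosylation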
# HNF4a DNA conf: change in HNF4A binding to DNA, retest, confirmation, biochemical, fluorescence polarization, FITC-DNA. shares compounds with HNF4A DNA FP. 1 h. activity change, % at 12.5 µM. 99% of 210 active. AID 1224897, 2016; call rule not given here
# A number is an active result; i = inactive; nt = no result given. This is a sample that favours compounds with a hit; in the whole collection about 1.5% have one here.
SMILES,HNF4A DNA FP,CSN deneddyl inh,Rev-erbA mod,aDG glyco up,HNF4a DNA conf
CCn1c(=O)n(CC(=O)N2CCOCC2)c(=O)c2ccccc21,nt,nt,i,nt,nt
Cc1cc(/C=C2/NC(=S)NC2=O)c(C)n1-c1cccnc1,49.4,i,i,i,97.7
Cc1ccc(CN2C(=O)CSCC2(C)C(=O)Nc2c(C)cccc2C)cc1 (stereo not drawn),i,i,i,i,nt
COc1ccc(OC)c(/C=N\NC(=O)c2cc3c(ccc4ccccc43)o2)c1,i,i,i,i,nt
C#CCCCN([C@H](C(=O)OC)C(C)C)S(=O)(=O)c1ccc(F)cc1Br,nt,nt,i,nt,nt
N#CCC(=O)Nc1ccc(C(=O)NCC(c2ccco2)N2CCCCC2)cc1 (stereo not drawn),67.0,42.5,i,i,44.0
CCOC(=O)N1C(=O)C[C@](Sc2ccc(OC)cc2)(C(=O)N2CCCC2)[C@H]1c1ccc(OC)cc1,nt,nt,i,nt,nt
O=C(Nc1ccc2oc(-c3ccncc3)nc2c1)c1ccc2c(c1)OCO2,65.6,111.2,i,i,168.8
OC(COc1ccc(C2C=CCC2)cc1)CN1CCCCC1 (stereo not drawn),41.7,i,i,i,39.2
CCCCNc1nc2c(S(=O)(=O)c3ccccc3)nnn2c2ccccc12,i,i,i,i,nt
Cc1ccccc1C(=O)/C=C1/SCC(=O)N1C,37.8,46.2,i,i,59.4
COC(=O)[C@H]1[C@H]2C[C@@H]3c4[nH]c5cc(OC)ccc5c4CCN3C[C@H]2C[C@@H](OC(=O)c2ccc(N)cc2)[C@@H]1OC,42.6,i,i,i,64.9
Cc1cc(C)n2c(NCc3ccccc3)c(-c3cc4ccccc4o3)nc2n1,61.1,i,i,i,64.6
Cc1sc2nc(SCC(=O)NCc3ccco3)n(C)c(=O)c2c1C,i,i,i,i,nt
CSc1nc2ccc3nc(NC(=O)c4cccs4)sc3c2s1,62.3,43.6,i,i,40.0
CC(C)Cn1c(N)c(C(=O)COC(=O)c2ccc(Cl)cc2)c(=O)n(C)c1=O,i,i,i,i,nt
CC(C)CN1C(=O)[C@@]2(CC(=O)N(C)C2c2ccccc2)c2cc(-n3cc(CO)nn3)ccc21 (stereo partly drawn),nt,nt,i,nt,nt
COc1ccc(NC(=O)COC(=O)Cn2cnc3ccccc32)cc1,i,i,i,i,nt
Nc1nnc(SCc2nc3scc(-c4ccccc4)c3c(=O)[nH]2)s1,45.2,i,i,i,56.5
Cc1cc2cc(CN(Cc3ccco3)C(=O)NCc3ccccc3)c(=O)[nH]c2cc1C,i,i,i,i,nt
CCC(CC)Nc1ccc(C(CC(N)=O)NC(=O)Cc2ccc(Br)cc2)cc1[N+](=O)[O-] (stereo not drawn),52.0,i,i,i,36.8
COc1ccc(C=NNc2ccc([N+](=O)[O-])cn2)cc1,72.5,i,i,i,79.4
C=CCOC(=O)N1CCC(NS(=O)(=O)c2ccc3c(c2)CCN3C(C)=O)CC1,nt,nt,i,nt,nt
O=[N+]([O-])c1ccc(C=NNc2ccccc2)cc1,46.5,i,i,i,46.8
CCN(CC)c1ccc(/C=C(\C#N)C(N)=O)cc1,33.9,i,i,i,46.5
SMILES,HNF4A DNA FP,CSN deneddyl inh,Rev-erbA mod,aDG glyco up,HNF4a DNA conf
O=c1cc(Nc2ccc3c(c2)OCCO3)[nH]c(=O)n1C1CCCCC1,i,i,i,i,nt
COC(=O)C1CN(C2CCCC2)CCS(=O)(=O)N1Cc1cn(Cc2ccc(Cl)cc2)nn1 (stereo not drawn),nt,nt,i,nt,nt
C=CCN1[C@H](CC(C)C)COc2cc(N3CCCC3)ccc2S1(=O)=O,nt,nt,i,nt,nt
CN(C(=O)COC(=O)c1ccc([N+](=O)[O-])cc1N)c1ccccc1,42.5,42.5,i,i,91.9
C=CC(=O)NC1CCCCN(C(C)C)C1=O (stereo not drawn),nt,nt,i,nt,nt
NC(=O)CC(NC(=O)Cc1cccc2ccccc12)c1ccc(NC2CCCCC2)c([N+](=O)[O-])c1 (stereo not drawn),50.8,i,i,i,55.8
Cc1nnc2sc(-c3ccc(NC(=O)c4ccc(-c5ccc(Cl)cc5Cl)o4)cc3)nn12,102.9,i,i,i,45.7
O=C(Nc1ccc([N+](=O)[O-])cc1)C(Cc1ccccc1)N1C(=O)c2cccc3cccc(c23)C1=O (stereo not drawn),54.3,i,i,i,93.7
COc1cc(/C=C(\C#N)c2nc3ccccc3[nH]2)ccc1OC(=O)c1ccco1,38.5,i,i,i,52.1
O=C(CSc1nc2ccccc2o1)Nc1nc2c(s1)CCCC2,54.7,i,i,i,48.1
O=C(Nc1ccc2ccccc2c1)C1CC2CCC1C2 (stereo not drawn),nt,nt,i,nt,nt
O=C1CCCC2=C1C1(CCCCC1)N=C(Nc1nc3ccccc3o1)N2,i,i,i,i,nt
O=C(/C=C/c1ccc2c(c1)OCCO2)N1CCN(c2ccc(F)cc2)CC1,i,i,i,i,nt
N=c1n(CC(=O)c2ccc([N+](=O)[O-])cc2)c2ccccc2n1Cc1ccccc1,67.6,i,i,i,106.9
N=c1n(CC(=O)c2ccc([N+](=O)[O-])cc2)c2ccccc2n1Cc1ccc(Cl)cc1,39.7,i,i,i,118.8
C#CCOCCOCCOCCNc1nc(N2CCN(C(=O)[C@H](CCCCN)n3cc([C@@H](N)C(C)CC)nn3)CC2)nc(N2CCN(C(=O)[C@H](CCCCN)n3cc([C@@H](N)CC(C)C)nn3)CC2)n1 (stereo partly drawn),71.9,68.9,i,i,111.9
COC(=O)[C@]12C[C@H](CC(=O)NCc3ccc(OC)c(OC)c3)C(=O)N(Cc3ccc(Cl)cc3Cl)C1=C[C@H](COCc1ccccc1)O[C@@H]2C,nt,nt,i,nt,nt
CC1=Nc2ccccc2/C1=C/c1nc(-c2ccc(C)s2)oc1O,54.8,i,i,i,73.6
O=C(N/N=C/c1cc2ccccc2nc1Cl)/C(=C/c1cccs1)NC(=O)c1ccccc1,46.6,i,i,i,49.7
Cc1ccc(-n2nc3c(N4CCC(C(=O)N5CCC(C(N)=O)CC5)CC4)nnc(C)c3c2C)cc1,49.4,i,i,i,48.4
CC(=O)Nc1ccc(S(=O)(=O)NCc2nc(-c3cccc(C)c3)no2)cc1,62.4,i,i,i,63.9
Cc1cc2ccccc2n1CCNC(=O)C1CCCC1,i,i,i,i,nt
O=C(CCc1ccccc1-c1ccccc1CCNC(=O)c1ccccc1)NCc1ccccc1,nt,nt,i,nt,nt

# Assay outcomes as filed in PubChem BioAssay.
